Measured values reported in ChEMBL document CHEMBL1125754, “Synthesis and antiviral activity of 9-alkoxypurines. 2. 9-(2,3-Dihydroxypropoxy)-, 9-(3,4-dihydroxybutoxy)-, and 9-(1,4-dihydroxybut-2-oxy)purines” (J Med Chem, 1991).
pIC50: −log10 of the molar value.

How the values were obtained:
Human alphaherpesvirus 3 [1] = assay: Compound was tested for its antiviral activity against VZV (Ellen) using plaque reduction assay.; assay type: functional, organism-based
Method in brief: (§1)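 MRC-5 cell monolayers were infected with about 50 PFU of virus. Compounds were present at various concentrations for the whole incubation; stocks were 10 mg/mL in Me2SO, diluted in culture medium. IC50 is the concentration that cut plaque count to 50% of untreated controls.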

Human alphaherpesvirus 2 [2] = assay: Compound was tested for its antiviral activity against HSV-2 (MS) using plaque reduction assay.; assay type: functional, organism-based; method in brief: as §1
Human alphaherpesvirus 1 = assay: Compound was tested for its antiviral activity against HSV-1 (SC16) using plaque reduction assay.; assay type: functional, organism-based; method in brief: as §1
Human alphaherpesvirus 3 [3] = assay: Compound was tested for its antiviral activity against VZV(Ellen) using plaque reduction assay.
Human alphaherpesvirus 2 [4] = assay: Compound was tested for its antiviral activity against HSV-2(MS) using plaque reduction assay.; assay type: functional, organism-based; method in brief: as §1

Work on `Nc1nc(O)c2ncn(OC[C@H](O)CO)c2n1` yielded a pIC50 (Human alphaherpesvirus 3 [1]) of under 3.38, a pIC50 (Human alphaherpesvirus 2 [2]) of under 3.38 and a pIC50 (Human alphaherpesvirus 1) of under 3.38.
Molecule `Nc1nc(O)c2ncn(OCCC(O)CO)c2n1` (centres undefined) has a pIC50 (Human alphaherpesvirus 3 [1]) of under 3.41, a pIC50 (Human alphaherpesvirus 2 [2]) of under 3.41 and a pIC50 (Human alphaherpesvirus 1) of under 3.41.
Work on `Nc1nc(O)c2ncn(O[C@@H](CO)CCO)c2n1` yielded a pIC50 (Human alphaherpesvirus 3 [1]) of under 3.41, a pIC50 (Human alphaherpesvirus 2 [2]) of under 3.41 and a pIC50 (Human alphaherpesvirus 1) of 3.41.
In the case of `Nc1nc(O)c2ncn(O[C@H](CO)CCO)c2n1`, the pIC50 (Human alphaherpesvirus 3 [1]) was 5.08, the pIC50 (Human alphaherpesvirus 2 [2]) was under 3.41 and the pIC50 (Human alphaherpesvirus 1) was 4.44.
`Nc1nc(O)c2ncn(OC(CO)CCO)c2n1` (centres undefined) was tested, and the pIC50 (Human alphaherpesvirus 3 [1]) was 4.52, the pIC50 (Human alphaherpesvirus 2 [2]) was under 3.41 and the pIC50 (Human alphaherpesvirus 1) was 4.37.
Work on `Nc1nc(O)c2ncn(OCC(O)CO)c2n1` (centres undefined) yielded a pIC50 (Human alphaherpesvirus 3 [1]) of 3.81, a pIC50 (Human alphaherpesvirus 2 [2]) of 5.55 and a pIC50 (Human alphaherpesvirus 1) of 5.10.
Work on `Nc1nc(O)c2ncn(OC[C@@H](O)CO)c2n1` yielded a pIC50 (Human alphaherpesvirus 3 [1]) of 4.21, a pIC50 (Human alphaherpesvirus 2 [2]) of 6.34 and a pIC50 (Human alphaherpesvirus 1) of 5.57.
In the case of `Nc1nc2c(ncn2COCCO)c(=O)[nH]1` [ACYCLOVIR], the pIC50 (Human alphaherpesvirus 3 [3]) was 4.82, the pIC50 (Human alphaherpesvirus 2 [4]) was 5.92 and the pIC50 (Human alphaherpesvirus 1) was 5.32.
